Measured values published in paper PMC7540589 (Chemmedchem, 2020).

Assay: Thermal and radiochemical stability during 68Ga-radiolabeling
Assay type: physicochemical
Conditions: elevated temperature of 99 °C
Summary of the method: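 Precursor (20 nmol in water) was added to 376.6–461.0 MBq ⁶⁸Ga³⁺ from ⁶⁸Ge/⁶⁸Ga generator fractioned elution with 0.1 M HCl. The mixture was titrated to pH 3.5–4.0 with 1.25 M sodium acetate and heated at 99 °C for 10 min. Reaction mixtures were analysed by analytical radio-HPLC.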

thermal stability of precursor: stable
Substance: Ac[D‐Cys^29,Lys(DOTA)^31,Cys^34]NPY29‐36 [Compound 4]
